Compound activity: PubChem BioAssay, several laboratories
BB579 growth dn = reduces growth of yeast BB579 in restrictive medium. S. cerevisiae BB579 growth, OD615, 48 h. inhibition, % at 10 µM. 140,000 compounds, 0.51% hits;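 active means inhibition above a set limit, 3 SD over the mean compound inhibition, cut at about 44% in these data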
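Assay system – yeast BB579 (DeaD) · Dosing – single compound dose of 10 µM, 0.25% DMSO final · Detection – OD615 turbidity measurement · Buffer or medium – CSMM-D restrictive synthetic medium containing dextrose (glucose) · Benchmarks – positive control amphotericin B 10 µg/mL · Incubation – 48 h exposure, 30 °C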
Cl transport mod = modulators of human KCC2 chloride dependent transport | 190,000 compounds, 2.2% hits | B-score of Tl+ flux slope (higher = more flux/activation; lower = inhibition) at 10 µM | KCC2 cells, thallium flux FluoZin-2 fluorescence | Q9H2X9;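 active means thallium flux slope and its plate-corrected score both differing from the plate sample mean at a set confidence after two filtering rounds, in either direction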;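 further: slope of fluorescence scaled to starting intensity during 10 to 20 s after thallium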
Target sequence (Q9H2X9 whole entry, looked up): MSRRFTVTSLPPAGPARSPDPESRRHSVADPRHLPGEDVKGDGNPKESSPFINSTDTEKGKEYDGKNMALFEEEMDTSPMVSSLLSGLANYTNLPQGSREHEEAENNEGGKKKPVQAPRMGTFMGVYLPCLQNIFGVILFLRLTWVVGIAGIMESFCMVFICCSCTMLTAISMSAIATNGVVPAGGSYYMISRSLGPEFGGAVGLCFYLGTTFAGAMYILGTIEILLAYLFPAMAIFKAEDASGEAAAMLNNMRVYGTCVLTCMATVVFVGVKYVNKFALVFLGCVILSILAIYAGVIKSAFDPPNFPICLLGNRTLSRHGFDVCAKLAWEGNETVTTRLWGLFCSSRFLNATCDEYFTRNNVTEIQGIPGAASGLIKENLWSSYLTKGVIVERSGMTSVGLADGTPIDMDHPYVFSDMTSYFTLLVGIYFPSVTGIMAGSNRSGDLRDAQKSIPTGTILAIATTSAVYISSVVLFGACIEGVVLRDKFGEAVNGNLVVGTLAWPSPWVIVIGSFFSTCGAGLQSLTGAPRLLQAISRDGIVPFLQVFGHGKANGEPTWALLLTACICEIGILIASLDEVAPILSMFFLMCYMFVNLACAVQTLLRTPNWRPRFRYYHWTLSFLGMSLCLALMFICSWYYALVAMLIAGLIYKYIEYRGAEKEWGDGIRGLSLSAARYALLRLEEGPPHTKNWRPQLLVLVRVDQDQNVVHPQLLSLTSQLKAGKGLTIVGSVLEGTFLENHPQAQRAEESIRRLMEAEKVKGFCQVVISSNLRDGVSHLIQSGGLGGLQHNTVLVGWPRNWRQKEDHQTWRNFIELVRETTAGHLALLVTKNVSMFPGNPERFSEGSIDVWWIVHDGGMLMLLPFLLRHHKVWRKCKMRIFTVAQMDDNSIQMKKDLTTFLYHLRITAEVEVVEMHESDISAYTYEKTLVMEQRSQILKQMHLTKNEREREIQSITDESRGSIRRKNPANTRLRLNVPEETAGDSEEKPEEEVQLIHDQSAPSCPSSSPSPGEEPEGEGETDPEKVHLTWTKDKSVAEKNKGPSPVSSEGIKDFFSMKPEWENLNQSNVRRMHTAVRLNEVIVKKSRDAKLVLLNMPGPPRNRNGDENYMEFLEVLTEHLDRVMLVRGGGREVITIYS
WT yeast gro inh = growth inhibition of WT yeast, mitochondrial fusion screen; mitochondrial fusion phenotypic screen, WT strain; 190,000 compounds, 2.1% hits; AID 1362; inhibition, % at 10 µM; in the data active means inhibition above about 58%; tested in S. cerevisiae
Yeast life ext = extends the lifespan of yeast | 130,000 compounds, 0.68% hits | S. cerevisiae growth with nicotinamide, OD615; deaD strain in restrictive glucose medium | AID 775 | inhibition of the nicotinamide effect, % at 10 µM;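 active means inhibition above a set limit, placed 3 SD over the median of all compounds, cut at about 26% in these data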;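 further: 0% = nicotinamide-treated wells and 100% = cells grown without nicotinamide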
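Buffer or medium: CSMM-D glucose medium, restrictive; test system: modified budding yeast, DeaD strain; compound: single dose 10 µM compound, 0.25% DMSO; schedule: culture preincubation 4 h, compound exposure 48 h, both 30 °C; detection: optical density (absorbance) at 615 nm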
RAM network inh = blocks the yeast RAM network; 190,000 compounds, 1.8% hits; inhibition, % at 50 µM; AID 868; S. cerevisiae dse1pr::URA3 reporter, 5-FOA growth OD615, 2 d; analog-sensitive cbk1-as2 kinase mutant strain;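 active means inhibition above a set limit, 3 SD over mean compound inhibition, cut at about 8.4% in these data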;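 further: 0% = DMSO-only wells with no growth and 100% = 10 µM 1-NA-PP1 full growth; inhibition rescues growth on 5-FOA so higher OD means more RAM inhibition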
RAM 5-FOA = RAM network inhibitors in efflux-deficient yeast; S. cerevisiae efflux-deficient reporter strain, 5-FOA growth OD615, 2 days; max inhibition, %; 1,200 tested, under 10 active; AID 1305; shares compounds with RAM network inh; call rule not given here;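 further: plate controls were vehicle for no effect and reference inhibitor for full effect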
* hit, by the source's call; i = inactive; nt = not tested or not shown. A selection: hits, their analogues and other compounds. The true share with any hit is near 5.5%.

SMILES | BB579 growth dn | Cl transport mod | WT yeast gro inh | Yeast life ext | RAM network inh | RAM 5-FOA
COc1ccccc1C(NC(=O)C1CCCCC1)c1c(O)ccc2ccccc12 (stereo not drawn) | -1 | 0.15 | 2 | -3 | 12* | 5
C=CCn1c(O)c(C=Nc2ccc(CN3CCCCC3)cc2)c(=O)[nH]c1=S | nt | -0.23 | nt | nt | nt | nt
Cc1ccsc1/C=N/Nc1nc(Cl)c(Cl)cc1Cl | 19 | 3.6 | 6 | -13 | 0 | nt
COc1ccc(-c2nc3ccccc3c(=O)n2CCOc2c(C)cccc2C)cc1 | -53 | -0.092 | -13 | 13 | 17* | 6
COc1ccc(Cl)cc1NC(=O)c1cc(-c2ccccc2O)n[nH]1 | -66 | 0.8 | 2 | -3 | 5 | nt
COCCOC(=O)c1c(C)oc2ccc(OS(C)(=O)=O)cc12 | nt | -0.11 | 12 | nt | 2 | nt
CCOC(=O)CC(NC(=O)c1cccc2c1C(=O)N(Cc1cccnc1)C2)c1ccc(OC(C)C)cc1 (stereo not drawn) | nt | -1.7 | 0 | nt | 3 | nt
COC(=O)c1ccc(CSc2nc(-c3ccco3)cc(C(F)(F)F)n2)o1 | -36 | -1.3 | 3 | -16 | 18* | 2
CC(NC(=O)Cc1cccs1)c1ccncc1 (stereo not drawn) | -25 | 0.11 | 8 | -8 | 2 | nt
CCN(c1ccccc1)S(=O)(=O)c1ccc(Cl)c(C(=O)NCCc2ccc(OC)cc2)c1 | -15 | i | 8 | 2 | 12* | 3
CCN(CC)S(=O)(=O)c1ccc(N2CCN(c3cccc(OC)c3)CC2)c([N+](=O)[O-])c1 | -28 | 0.8 | -17 | 12 | 13* | 5
FC(F)(F)c1cccc(NC(=S)NC(c2ccccc2)c2ccccc2)c1 | -42 | 0.099 | 11 | 12 | 16* | 4
O=C(NCCSCc1ccccc1)c1ccc(C2SCC(=O)N2Cc2ccccc2)cc1 (stereo not drawn) | -25 | nt | 24 | -9 | 12* | 3
CCOC(=O)c1nn(-c2ccccc2F)c2nc(-c3ccco3)c(C#N)c(=O)n12 | -39 | -1.2 | -12 | 1 | 5 | nt
COc1ccc(OC)c(-c2cc(C(=O)N3CCc4ccccc4C3)no2)c1 | -49 | -1.3 | 62* | 44* | 12* | 2
Cc1noc(C)c1CSc1nc2ccccc2c(=O)n1-c1ccc(Cl)cc1 | -43 | nt | -7 | 11 | 4 | nt
CCCCNC(=S)N(C)/N=C/c1ccc(OCC(=O)Nc2ccc(OC)cc2)c(OC)c1 | -20 | -0.072 | 16 | -1 | 15* | 3
CCOCCn1c(CN2CCC(C)CC2)nc2c1c(=O)n(C)c(=O)n2C | -1 | 0.091 | -8 | 9 | 0 | nt
CC(=O)Oc1cccc(N2C(=O)c3ccc(C(=O)Nc4c[nH]c(=O)[nH]c4=O)cc3C2=O)c1 | nt | 0.01 | 1 | nt | 12* | 3
CC(=O)NS(=O)(=O)c1ccc2sc(C)nc2c1 | nt | -1.3 | nt | nt | nt | nt
CCCCN(CCCC)c1nc2ccccc2nc1C(C#N)C(=O)NCCCOC (stereo not drawn) | -38 | i | 15 | 1 | 15* | 5
O=C(CCN1C(=O)c2ccc([N+](=O)[O-])cc2C1=O)Nc1ccccc1C(=O)O | nt | 0.044 | nt | nt | nt | nt
COc1cccc(/C=C(/C(=O)OCC(=O)NC2CCCC(C)C2C)c2ccccc2)c1 (stereo not drawn) | -13 | -1.8 | 34 | 8 | 20* | 6
COC(=O)c1c(-c2c(Cl)cccc2Cl)noc1C(=O)NN | nt | -1.4 | nt | nt | nt | nt
CC(C)(C)OC(=O)COc1cc(O)c2c(=O)cc(-c3ccccc3)oc2c1 | -5 | -0.68 | 9 | 2 | 12* | 2
SMILES | BB579 growth dn | Cl transport mod | WT yeast gro inh | Yeast life ext | RAM network inh | RAM 5-FOA
CCN(Cc1ccccc1)S(=O)(=O)c1ccc(S(=O)(=O)N(Cc2ccccn2)Cc2ccco2)cc1 | -23 | nt | 1 | -1 | 13* | 2
Cc1ccc(Oc2ccc(OCC(=O)NC(CC(C)C)C(=O)O)cc2)cc1 (stereo not drawn) | nt | -0.088 | -6 | nt | 0 | nt
CCCN(N=Nc1cccc([N+](=O)[O-])c1)c1cccc([N+](=O)[O-])c1 | -43 | 0.46 | 14 | -10 | 12* | 3
O=S(=O)(Nc1ccc(-c2csc(-c3ccccc3)n2)cc1)c1ccccc1 | -47 | -0.32 | 91* | 9 | 13* | 1
CC(C)c1ccc(CNC(=O)C(=O)NCC2CCCO2)cc1 (stereo not drawn) | nt | 0.01 | -13 | nt | 1 | nt
O=C(COC(=O)c1cc(-c2cccc(Br)c2)nc2ccccc12)NCC1CCCO1 (stereo not drawn) | nt | -0.24 | 71* | nt | 15* | 3
Cc1ccc(-c2csc(N(CC3CCCO3)C(=O)c3ccco3)n2)cc1 (stereo not drawn) | -49 | -0.38 | 69* | -4 | 13* | 3
COc1ccc(NC(=O)Cn2c(=O)n(-c3ccc(OC)cc3OC)c(=O)c3c(C)c(C)sc32)cc1 | -16 | 0.57 | -6 | 1 | 2 | nt
O=C(/C=C/c1cccc([N+](=O)[O-])c1)NCCSCc1ccccc1Cl | -33 | -1.8 | 39 | -3 | 12* | 2
CCS(=O)(=O)c1ccc(OC)c(N=Nc2ccc(O)c3ncccc23)c1 | nt | 0.51 | 12 | nt | 3 | nt
CN1C(=O)C(CCC(=O)O)NC1=S (stereo not drawn) | nt | 0.77 | nt | nt | nt | nt
CN1/C(=C\C=C2/C(=O)Oc3ccccc3C2=O)C(C)(C)c2ccccc21 | -28 | i | -3 | 3 | 21* | 10
O=C(CCNC(=O)c1ccccc1Cl)Nc1nc(-c2ccc3ccccc3c2)cs1 | -22 | -0.86 | 43 | 1 | 6 | nt
CCOC(=O)c1c(NC(=O)CSc2nnnn2-c2ccc(OC)cc2)sc(C)c1C | 42 | nt | -4 | -4 | 12* | 2
C=CCn1c(=O)c(C(=O)Nc2ccccc2C(=O)OCC)c(O)c2ccccc21 | -54 | -0.73 | -2 | 12 | 14* | 2
O=C1C(Cl)=C(Nc2ccccc2O)C(=O)N1CCc1ccccc1 | -33 | -1.6 | 30 | 46 | 7 | nt
CCC(C)(C)C1CCC2(CC1)NC(=O)N(CC(=O)Nc1nc(-c3ccc(C)cc3)cs1)C2=O (stereo not drawn) | -35 | -0.89 | 10 | -12 | 5 | nt
CC(=O)C1=C(C)N(Cc2ccccc2)C(=O)N[C@H]1c1cccc(C(F)(F)F)c1 | -23 | -0.99 | -1 | 3 | -1 | nt
CCOC(=O)C1CCN(c2c([N+](=O)[O-])c(C(Cl)Cl)nn2-c2ccccc2)CC1 | -17 | 0.69 | 33 | 2 | 8 | nt
COc1cc(NC(=O)C2CC2)c(OC)cc1NC(=O)CCC(=O)NC1CCN(Cc2ccccc2)CC1 | nt | -0.83 | -2 | nt | 2 | nt
Cc1ccccc1OCC(=O)OCC(=O)c1ccc(OCc2ccccc2)cc1 | -27 | -3.8 | 24 | 6 | 12* | 4
CCOC(=O)c1ccc(N2CCCCC2)c(NS(=O)(=O)c2ccc(C)cc2)c1 | nt | 1.1 | nt | nt | nt | nt
C=CCn1c(SCC(=O)/C(C#N)=C(\C)N)nc2sc(CC)cc2c1=O | -31 | 0.1 | 10 | -3 | 13* | 8
Cc1noc(C)c1COc1ccc(C(=O)Nc2ccccc2)cc1 | nt | -0.43 | -11 | nt | 4 | nt
